Assay results as given in paper PMC7658953 (ACS Omega, 2020).
Converted amounts (≈) assume the structure as drawn. “And” between values parts separate entries of the source, which are not always exact repeats. Equal entries are not always repeated.

Assays:
S. aureus cells = test: MIC of palmitic acid, preliminary studies; assay type: cell-based; settings: Staphylococcus aureus
MRSA ATCC 33591 [1] = test: MIC, broth microdilution; assay type: cell-based, Staphylococcus aureus
Method in brief: (§1)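 Broth microdilution: mid-log cells washed, suspended in cation-adjusted MHB or TSB (0.25% glucose, 0.5% NaCl), and adjusted to 10^8 CFU/mL (OD600 0.5). Added to 2-fold serial dilutions of test compound in 0.2% BSA/0.01% acetic acid, final about 2–5 × 10^5 CFU/mL in polypropylene wells. Incubated 16–18 h at 37 °C, 180 rpm; A600 read. MIC = lowest concentration fully inhibiting growth. Duplicates on at least two days.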

S. aureus biofilm = test: Inhibition of biofilm formation, both strains pooled; assay type: cell-based, Staphylococcus aureus; settings: identical conditions, 24 h, TSB, MSSA and MRSA
Method in brief: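 Overnight S. aureus diluted to 10^5 CFU/mL in TSB (0.25% glucose, 0.5% NaCl). Biofilms grown 24 h at 37 °C in polystyrene wells with 20 μM test compound. Biomass by crystal violet after two PBS washes, read at 570 nm. Metabolic activity by resazurin: plate sonicated 5 min at 40 kHz, 30 min dark at room temperature, ex 550/em 590 nm. Viable cells by scraping into PBS, sonicating, plating and counting after 16–18 h at 37 °C.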

MSSA ATCC 29213 [2] = test: MIC, broth microdilution; assay type: cell-based, Staphylococcus aureus
Method in brief: as §1

[3] = system: MSSA ATCC 29213 and MRSA ATCC 33591; test: Killing kinetics of stationary phase cells in TSB medium, both strains pooled; assay type: cell-based, Staphylococcus aureus; settings: 10 × MIC, 10^7 CFU/mL
Method in brief: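 Adjusted to 10^7 CFU/mL (OD600 0.05) in the same medium and incubated at 37 °C with test compound at 30, 40 or 50 μM; vancomycin included as comparator. Aliquots taken at 15 and 30 min, 1, 2, 3 and 24 h, serially diluted and drop-plated; colonies counted after 16–18 h. Three independent runs.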

MRSA ATCC 33591 [4] = test: In vitro resistance development, serial passage study; assay type: cell-based, Staphylococcus aureus; settings: cation-adjusted MHB, ratio of MIC after passage to MIC before first passage
[5] = system: stationary phase S. aureus cells; test: SEM and TEM of stationary phase cells; assay type: cell-based, Staphylococcus aureus; settings: 20 μg/mL, positive control
MSSA ATCC 29213 [6] = test: Killing of stationary phase cells in PBS, colony count; assay type: cell-based, Staphylococcus aureus; settings: 2 h, 10^5 CFU/mL stationary phase cells
Method in brief: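 Stationary-phase cells washed once and resuspended in 10 mM PBS (150 mM NaCl, pH 7.4). Adjusted to about 10^8 CFU/mL (OD600 0.5), then diluted 10-fold serially to 10^5 CFU/mL. Exposed to test compound for 2 h at 37 °C, 180 rpm; aliquots diluted, plated and counted after overnight incubation at 37 °C. Bactericidal defined as >3 log reduction versus untreated control.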

[7] = system: 3T3 murine fibroblast cells; test: Cytotoxicity, MTT assay; assay type: cell-based; settings: 2% Triton X-100, positive control
Method in brief: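 3T3 murine fibroblasts seeded at 0.2 × 10^5 cells/well in DMEM with 10% FBS for 24 h to about 75% confluence. Exposed to 20 or 50 μM test compound in serum-free DMEM for 2 h at 37 °C, 5% CO2. Washed, then 0.1 mg/mL MTT for 2 h in the dark; formazan dissolved in DMSO and read at 570 nm. Survival % = OD570 sample/untreated × 100. Two independent runs in duplicate.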

[8] = system: murine red blood cells (RBCs); test: Hemolytic activity; assay type: cell-based; settings: 1 h
Method in brief: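 Fresh murine RBCs washed twice in 35 mM PBS (150 mM NaCl, pH 7.4) and suspended at 4% (v/v). Mixed 1:1 with 2-fold serial dilutions of test compound in PBS and held 1 h at 37 °C. After centrifugation, supernatant diluted in PBS and hemoglobin read at 414 nm. Lysis % scaled between PBS and 0.1% Triton X-100 (100%). Duplicate wells, two days.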

[9] = Staphylococcus aureus, ATCC33591|MRSA
[10] = tryptic soy broth (0.25% glucose, 0.5% NaCl)
[11] = Staphylococcus aureus, ATCC29213|MSSA

CCCCCCCCCCCCCCCC(=O)O [palmitic acid]
MIC (S. aureus cells): > 50 µM

CN[C@H](CC(C)C)C(=O)N[C@H]1C(=O)N[C@@H](CC(N)=O)C(=O)N[C@H]2C(=O)N[C@H]3C(=O)N[C@H](C(=O)N[C@H](C(=O)O)c4cc(O)cc(O)c4-c4cc3ccc4O)[C@H](O)c3ccc(c(Cl)c3)Oc3cc2cc(c3O[C@@H]2O[C@H](CO)[C@@H](O)[C@H](O)[C@H]2O[C@H]2C[C@](C)(N)[C@H](O)[C@H](C)O2)Oc2ccc(cc2Cl)[C@H]1O [vancomycin]
MIC (MRSA ATCC 33591 [1]; [9]): 0.48 to 0.96 µM (≈ 0.696 to 1.39 µg/mL)
MIC (MRSA ATCC 33591 [1]; [10]): 0.48−0.96 μM
log reduction in the viable cell count of the biofilm (S. aureus biofilm): ≥ 4.8 log
reduction of biofilm biomass (crystal violet) (S. aureus biofilm): ≥ 98.32 ± 0.95%
reduction of metabolic activity in the biofilm (resazurin) (S. aureus biofilm): 100%
MIC (MSSA ATCC 29213 [2]; [11]): 0.48 µM (≈ 0.696 µg/mL)
MIC (MSSA ATCC 29213 [2]; [10]): 0.48 µM (≈ 0.696 µg/mL)
log reduction in the cell count ([3]; 24 h, range over MSSA and MRSA): 3.4–4.4 log
cell viability ([3]; up to 3 h): did not affect the cell viability
increase in MIC after 18 serial passages at sub-MIC concentrations (MRSA ATCC 33591 [4]): 8 fold

gramicidin D
bacterial morphology and surface integrity in SEM and TEM [5]: presence of cell debris, dents on the surface, and loss in shape of the cells

Ac-K^11-P^12-V^13-NH2 [α-MSH(11-13)]
log reduction in viable cell count (MSSA ATCC 29213 [6]; 150 μM): 0.7 log

Triton X-100
reduction in survival of the cells relative to untreated growth control [7]: 52.8%

Cc1onc(-c2ccccc2)c1C(=O)N[C@@H]1C(=O)N2[C@@H]1SC(C)(C)[C@@H]2C(=O)O [oxacillin]
MIC (MRSA ATCC 33591 [1]; [9]): 134 µM to 268 µM and 56.8 µg/mL to 114 µg/mL
MIC (MRSA ATCC 33591 [1]; [10]): 134.1–268.3 μM and 56.8–113.6 μg/mL
MIC (MSSA ATCC 29213 [2]; [11]): < 0.8 µM and < 0.35 µg/mL
MIC (MSSA ATCC 29213 [2]; [10]): < 0.8 μM and < 0.35 μg/mL

Ac-H^6-F^7-R^8-W^9-G^10-K^11-P^12-V^13-NH2 [α-MSH(6-13)]
log reduction in viable cell count (MSSA ATCC 29213 [6]; 20 μM): ~2 log
log reduction in viable cell count (MSSA ATCC 29213 [6]; 50 μM): ~2 log

O=C(O)c1cn(C2CC2)c2cc(N3CCNCC3)c(F)cc2c1=O [ciprofloxacin]
increase in MIC after 18 serial passages at sub-MIC concentrations (MRSA ATCC 33591 [4]): 66 fold

CC[C@H](C)[C@H](NC(=O)CN)C(=O)NCC(=O)N[C@@H](C)C(=O)N[C@H](C(=O)N[C@@H](CC(C)C)C(=O)N[C@@H](CCCCN)C(=O)N[C@H](C(=O)N[C@@H](CC(C)C)C(=O)N[C@H](C(=O)N[C@H](C(=O)NCC(=O)N[C@@H](CC(C)C)C(=O)N1CCC[C@H]1C(=O)N[C@@H](C)C(=O)N[C@@H](CC(C)C)C(=O)N[C@H](C(=O)N[C@@H](CO)C(=O)N[C@@H](Cc1c[nH]c2ccccc12)C(=O)N[C@H](C(=O)N[C@@H](CCCCN)C(=O)N[C@@H](CCCNC(=N)N)C(=O)N[C@@H](CCCCN)C(=O)N[C@@H](CCCNC(=N)N)C(=O)N[C@@H](CCC(N)=O)C(=O)N[C@@H](CCC(N)=O)C(N)=O)[C@@H](C)CC)[C@@H](C)CC)[C@@H](C)O)[C@@H](C)O)C(C)C)C(C)C [melittin]
HC50 (concentration that causes lysis of 50% of the RBCs) [8]: ≤ 3.9 µM
